Reference: ChEMBL document CHEMBL4665741, “Synthesis and biological evaluation of thiazole derivatives on basic defects underlying cystic fibrosis” (Bioorg Med Chem Lett, 2020)
Calls of active or inactive are those of the source. The calls are words filed in the database; no cut-off is given here.

Tests used:
Assay type in all cases: cell-based
[1] = system: Cystic fibrosis transmembrane conductance regulator (Homo sapiens), P13569 [F508del]; experiment: Corrector activity at CFTR F508del mutant (unknown origin) expressed in forskolin/VX-770-stimulated human CFBE41o- cells co-expressing HS-YFP assessed as increase in iodide influx measuring HS-YFP quenching at 2 to 10 uM incubated for 24 hrs by fluorescent method; details: dose microM 2-10, time 24.0 hrs
Cystic fibrosis transmembrane conductance regulator (Homo sapiens), P13569 [F508del], sequence (P13569 as listed by the source): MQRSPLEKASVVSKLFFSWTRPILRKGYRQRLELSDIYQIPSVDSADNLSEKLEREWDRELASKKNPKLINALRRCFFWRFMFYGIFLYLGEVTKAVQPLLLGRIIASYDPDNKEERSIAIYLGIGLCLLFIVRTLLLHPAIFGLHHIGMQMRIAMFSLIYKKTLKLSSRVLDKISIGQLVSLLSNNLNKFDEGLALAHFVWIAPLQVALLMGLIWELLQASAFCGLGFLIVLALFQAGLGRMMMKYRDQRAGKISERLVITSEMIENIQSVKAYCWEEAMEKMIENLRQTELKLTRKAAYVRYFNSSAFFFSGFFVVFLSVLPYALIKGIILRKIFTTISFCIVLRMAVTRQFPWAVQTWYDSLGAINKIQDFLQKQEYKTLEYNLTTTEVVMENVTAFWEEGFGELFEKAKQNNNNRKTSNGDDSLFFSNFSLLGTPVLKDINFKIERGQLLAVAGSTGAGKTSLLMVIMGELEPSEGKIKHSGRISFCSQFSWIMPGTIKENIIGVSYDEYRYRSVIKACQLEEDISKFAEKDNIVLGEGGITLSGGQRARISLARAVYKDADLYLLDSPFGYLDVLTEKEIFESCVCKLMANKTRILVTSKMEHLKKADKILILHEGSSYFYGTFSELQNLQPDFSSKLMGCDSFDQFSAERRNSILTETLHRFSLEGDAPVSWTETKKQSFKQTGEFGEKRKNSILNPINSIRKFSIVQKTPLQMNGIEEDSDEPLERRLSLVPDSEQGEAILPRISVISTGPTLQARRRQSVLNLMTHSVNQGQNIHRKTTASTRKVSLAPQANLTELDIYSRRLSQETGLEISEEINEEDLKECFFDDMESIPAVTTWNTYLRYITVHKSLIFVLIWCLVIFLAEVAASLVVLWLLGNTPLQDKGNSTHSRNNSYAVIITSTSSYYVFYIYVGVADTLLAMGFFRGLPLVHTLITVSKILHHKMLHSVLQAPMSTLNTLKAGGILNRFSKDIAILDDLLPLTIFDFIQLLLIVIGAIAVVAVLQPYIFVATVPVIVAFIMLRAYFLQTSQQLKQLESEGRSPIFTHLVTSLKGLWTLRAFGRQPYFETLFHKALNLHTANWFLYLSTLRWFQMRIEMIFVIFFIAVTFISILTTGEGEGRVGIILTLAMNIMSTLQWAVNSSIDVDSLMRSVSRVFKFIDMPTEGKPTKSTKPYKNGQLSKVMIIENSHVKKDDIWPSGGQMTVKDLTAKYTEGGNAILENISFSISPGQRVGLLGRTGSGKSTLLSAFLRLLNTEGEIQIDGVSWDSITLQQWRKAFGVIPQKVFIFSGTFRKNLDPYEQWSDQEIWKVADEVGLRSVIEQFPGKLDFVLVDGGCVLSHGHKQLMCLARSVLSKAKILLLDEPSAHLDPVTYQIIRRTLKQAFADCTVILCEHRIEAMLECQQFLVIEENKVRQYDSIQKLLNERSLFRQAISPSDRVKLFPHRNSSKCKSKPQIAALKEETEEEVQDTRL
Summary of the method: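 CFBE41o- bronchial epithelial cells stably expressing F508del-CFTR and halide-sensitive YFP, incubated 24 h with compound at 2 and 10 μM, vehicle (DMSO), or VX-809 (1 μM) as positive control. F508del-CFTR activity at the plasma membrane was then read as the rate of HS-YFP quenching caused by iodide influx.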

[2] = target: Cystic fibrosis transmembrane conductance regulator (Homo sapiens, UniProt P13569, F508DEL); experiment: (§1) Potentiation of CFTR F508 deletion mutant (unknown origin) expressed in CFBE41o- cells coexpressing HS-YFP assessed as increase in iodide influx measuring HS-YFP quenching incubated for 20 mins in presence of forskolin by fluorescent method
Cystic fibrosis transmembrane conductance regulator, sequence (P13569 as listed by the source): as above

[3] = system: Cystic fibrosis transmembrane conductance regulator (Homo sapiens), P13569 [F508del]; experiment: as §1; details: filed as opener
[4] = system: Cystic fibrosis transmembrane conductance regulator (Homo sapiens), P13569 [F508del]; experiment: Potentiation of CFTR F508del mutant (unknown origin) expressed in human CFBE41o- cells co-expressing HS-YFP assessed as increase in halide influx measuring HS-YFP quenching measured after acute treatment at 2 to 20 uM for 20 mins in presence of forskolin by fluorescent method; details: filed as opener, dose microM 2-20, time 20.0 min
Summary of the method: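 CFBE41o- cells stably co-expressing F508del-CFTR and HS-YFP were held 24 h at 32°C to rescue mutant trafficking. Cells were then acutely treated with compound (2 and 20 μM) plus forskolin (20 μM). Controls were forskolin alone and forskolin plus VX-770 (1 μM). Halide influx was read as the HS-YFP quenching rate.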

[5] = system: Cystic fibrosis transmembrane conductance regulator (Homo sapiens), P13569 [F508del]; experiment: Potentiation of CFTR F508 deletion mutant (unknown origin) expressed in CFBE41o- cells coexpressing HS-YFP assessed as increase in halide influx measuring HS-YFP quenching measured after acute treatment at 10 uM after 24 hrs in presence of forskolin and CFTR inhibitor-172 by fluorescent method
[6] = system: Cystic fibrosis transmembrane conductance regulator (Homo sapiens), P13569 [F508del]; experiment: Potentiation of CFTR F508 deletion mutant (unknown origin) expressed in CFBE41o- cells coexpressing HS-YFP assessed as increase in halide influx measuring HS-YFP quenching measured after acute treatment at 0.08 to 50 uM after 24 hrs in presence of forskolin by fluorescent method; details: filed as opener, dose microM 0.08-50, time 24.0 hrs
Summary of the method: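 Concentration-response on CFBE41o- cells co-expressing F508del-CFTR and HS-YFP, pre-incubated 24 h at 32°C to rescue maturation. Compound was added acutely over 80 nM–50 μM with forskolin. Controls were forskolin alone and VX-770 (1 μM). Activity was measured by HS-YFP quenching from halide influx.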

[7] = system: Cystic fibrosis transmembrane conductance regulator (Homo sapiens), P13569 [F508del]; experiment: Potentiation of CFTR F508 deletion mutant (unknown origin) expressed in CFBE41o- cells coexpressing HS-YFP assessed as increase in halide influx measuring HS-YFP quenching measured after acute treatment at 1 uM after 24 hrs in presence of forskolin and CFTR inhibitor-172 by fluorescent method

Activity [1]	SMILES	other results
inactive	O=C(O)Cc1csc(NC(=O)c2ccc(Cl)cc2)n1	–
inactive	CCN(C(=O)c1ccc(I)cc1)c1nc(CC(=O)O)cs1	–
inactive	CCOC(=O)Cc1csc(N(CC)C(=O)c2ccc(I)cc2)n1	EC50 [2]: 3200 nM; Emax [3]: 1.9; Activity [4]: Active; Activity [5]: inactive; Activity [6]: Active
inactive	CCN(C(=O)c1ccccc1)c1nc(CC(=O)O)cs1	–
inactive	COc1cc(C(=O)Nc2nc(CC(=O)O)cs2)cc(OC)c1OC	–
inactive	CCOC(=O)Cc1csc(N(CC)C(=O)c2ccccc2)n1	–
inactive	CCOC(=O)Cc1csc(NC(=O)c2ccccc2)n1	–
inactive	CCOC(=O)Cc1csc(NC(=O)c2ccc(Cl)cc2)n1	–
inactive	CCOC(=O)Cc1csc(NC(=O)c2ccc(I)cc2)n1	–
inactive	CCOC(=O)Cc1csc(N(CC)C(=O)c2cc(OC)c(OC)c(OC)c2)n1	–
inactive	CCOC(=O)Cc1csc(NC(=O)c2cc(OC)c(OC)c(OC)c2)n1	–
inactive	CCOC(=O)Cc1csc(N(CC)C(=O)c2ccc(Cl)cc2)n1	EC50 [2]: 1800 nM; Emax [3]: 1.8; Activity [4]: Active; Activity [5]: inactive; Activity [6]: Active
–	CC(C)(C)c1cc(C(C)(C)C)c(NC(=O)c2c[nH]c3ccccc3c2=O)cc1O	Activity [7]: inactive
inactive	O=C(O)Cc1csc(NC(=O)c2ccc(I)cc2)n1	–
inactive	CCN(C(=O)c1cc(OC)c(OC)c(OC)c1)c1nc(CC(=O)O)cs1	–
inactive	CCN(C(=O)c1ccc(Cl)cc1)c1nc(CC(=O)O)cs1	–
inactive	O=C(O)Cc1csc(NC(=O)c2ccccc2)n1	–
